Assay results from different studies.

`CCOc1ccc(-c2nc3ccc(C)cc3[nH]2)cc1` gave an IC50 of 76.2 µM (human Rhabdomyosarcoma cell; cell growth or viability, MTT; 48 h).
With `Cc1[nH]c(/C=C2\C(=O)Nc3ccc(S(=O)(=O)N(C)c4cccc(Cl)c4)cc32)c(C)c1C(=O)N1CCN(C)CC1` the IC50 was 4.7 µM (Rh30; cell growth or viability; 72 h).
For `COc1cc([C@@H]2c3cc4c(cc3[C@@H](O[C@@H]3O[C@@H]5CO[C@@H](C)O[C@H]5[C@H](O)[C@H]3O)[C@H]3COC(=O)[C@H]23)OCO4)cc(OC)c1O`, the IC50 was 8.12 µM (SMMC-7721; cell growth or viability, MTT; 48 h).
With `C(=C\c1c[nH]c2ccccc12)/c1cc(/C=C/c2cccs2)[nH]n1` the IC50 was 0.9 µM (CHO-K1; cell growth or viability, MTT; 72 h).
For `COc1cccc2c1C(=O)c1c(O)c3c(c(O)c1C2=O)C[C@@](O)(C(=O)CO)C[C@@H]3O[C@H]1C[C@H](N)[C@H](O)[C@H](C)O1`, the IC50 was 6.2 µM (CHO-K1; cell growth or viability, SRB; 72 h).
For `Cc1ccc2nc(-c3ccc([N+](=O)[O-])cc3)n(Cc3ccccc3Cl)c2c1`, the IC50 was 17.6 µM (human Rhabdomyosarcoma cell; cell growth or viability, MTT).
`COCCCN1C(/C=C/c2cccnc2)=CC(=O)CC1c1cccnc1` (stereo not shown) gave an IC50 of greater than 75 µM (CHO-K1; cell growth or viability, MTT; 72 h).
With `Cc1ccc2nc(-c3ccco3)n(Cc3ccccc3)c2c1` the IC50 was 39.2 µM (human Rhabdomyosarcoma cell; cell growth or viability, MTT).
With `Nc1c(-c2ccccc2[N+](=O)[O-])nc2ccccn12` the IC50 was 65 µM (Vero; cell growth or viability, MTT; 48 h).
`O=C(/C=C(/C=C/c1cccnc1)NCCO)/C=C/c1cccnc1` has an IC50 of greater than 75 µM (CHO-K1; cell growth or viability, MTT; 72 h).
`Cc1ccc2nc(-c3ccc(Cl)cc3)n(Cc3ccccc3Cl)c2c1` has an IC50 of 41 µM (human Rhabdomyosarcoma cell; cell growth or viability, MTT).
`COc1cccc2c1C(=O)c1c(O)c3c(c(O)c1C2=O)C[C@@](O)(C(=O)CO)C[C@@H]3O[C@H]1C[C@H](N)[C@H](O)[C@H](C)O1` has an IC50 of 2.5 µM (CHO-K1; cell growth or viability, MTT; 72 h).
With `COc1ccccc1NCC(O)COc1cccc2[nH]c3ccccc3c12` (stereo not shown) the IC50 was greater than 100 µM (NCI-H1299; cell growth or viability, CCK-8; 72 h).
With `O=C(O)Cc1ccccc1Nc1c(Cl)cccc1Cl` the IC50 was 54.7 µM (RAW264.7; NO release, inhibitor; LPS-stimulated).
The IC50 of `CCn1c(-c2nnc(NC(=O)c3cc4c([nH]c5ccccc54)c(-c4ccc(C)cc4)n3)s2)cc2ccccc21` is reported as 39.6 µM (HL-60; cell growth or viability, MTT; 72 h).
For `COc1cc(/C=C/C(=O)/C=C(O)/C=C/c2c[nH]c3ccccc23)ccc1O`, the IC50 was 26.4 µM (CHO-K1; cell growth or viability, MTT; 72 h).
For `C=CCn1c(-c2ccc([N+](=O)[O-])cc2)nc2ccc(C)cc21`, the IC50 was 86 µM (human Rhabdomyosarcoma cell; cell growth or viability, MTT).
For `C/C(=N\O)c1ccc(-c2cccc(O)c2)c(Cl)c1O`, the IC50 was 17.8 µM (NCI-H1299; cell growth or viability, MTT; 48 h).
For `COc1ccccc1OCCNCC(O)COc1cccc2[nH]c3ccccc3c12` (stereo not shown), the IC50 was 32.4 µM (NCI-H1299; cell growth or viability, CCK-8; 72 h).
For `COc1cc(/C=C/C(=O)/C=C(O)/C=C/c2ccccn2)ccc1O`, the IC50 was 30.9 µM (CHO-K1; cell growth or viability, SRB; 72 h).
`Cc1ccc2nc(-c3ccco3)[nH]c2c1` gave an IC50 of greater than 100 µM (human Rhabdomyosarcoma cell; cell growth or viability, MTT; 48 h).
For `COc1ccccc1CCCNCC(O)COc1cccc2[nH]c3ccccc3c12` (stereo not shown), the IC50 was 7.2 µM (NCI-H1299; cell growth or viability, CCK-8; 72 h).
With `COCOc1c(OC)cc(C(=O)c2csc(-c3ccccc3)n2)cc1OC` the IC50 was 0.055 µM (B16-F1; cell growth or viability, SRB).
`COc1ccccc1CCNCC(O)COc1cccc2[nH]c3ccccc3c12` (stereo not shown) has an IC50 of 15.2 µM (NCI-H1299; cell growth or viability, CCK-8; 72 h).
`NNc1nc(NCc2ccccc2)nc(Nc2ccc(Br)cc2)n1` has an IC50 of greater than 30 µM (SK-BR-3; cell growth or viability, SRB; 72 h).
The IC50 of `CCCCN(CCCC)C(=O)c1ncn2c(=O)n(C)nnc12` is reported as 11 µM (D54; cell growth or viability, resazurin; 7 days).
The IC50 of `O=C(/C=C(/C=C/c1cccnc1)NC1CCCCC1)/C=C/c1cccnc1` is reported as 20.4 µM (CHO-K1; cell growth or viability, SRB; 72 h).
With `O=C(/C=C(O)/C=C/c1cccs1)/C=C/c1c[nH]c2ccccc12` the IC50 was 5.9 µM (CHO-K1; cell growth or viability, MTT; 72 h).
The IC50 of `Brc1ccc(Nc2nc(NCc3ccccc3)nc(NCc3ccccc3)n2)cc1` is reported as 20.4 µM (SK-BR-3; cell growth or viability, SRB; 72 h).
`Cc1ccc2nc(-c3ccccc3O)[nH]c2c1` has an IC50 of 6.76 µM (human Rhabdomyosarcoma cell; cell growth or viability, MTT; 48 h).
For `COCCNC(=C\C(=O)/C=C/c1cccnc1)/C=C/c1cccnc1`, the IC50 was 45.1 µM (CHO-K1; cell growth or viability, MTT; 72 h).
For `COc1cc(/C=C/C(=O)/C=C(O)/C=C/c2cccnc2)ccc1O`, the IC50 was 36.1 µM (CHO-K1; cell growth or viability, SRB; 72 h).
The IC50 of `COCCCNC(=C\C(=O)/C=C/c1cccnc1)/C=C/c1cccnc1` is reported as 24.1 µM (CHO-K1; cell growth or viability, SRB; 72 h).
`O=C(Nc1nnc(-c2cc3ccccc3[nH]2)s1)c1cc2c([nH]c3ccccc32)c(-c2ccc(Cl)cc2)n1` has an IC50 of 9.31 µM (HL-60; cell growth or viability, MTT; 72 h).
With `Clc1ccc(-c2nc3ccccc3n2Cc2ccccc2)cc1` the IC50 was 31.7 µM (human Rhabdomyosarcoma cell; cell growth or viability, MTT).
With `C[C@@H](Oc1cc(-c2cnn(C3CCNCC3)c2)cnc1N)c1c(Cl)ccc(F)c1Cl` the IC50 was 0.99 µM (Rh30; cell growth or viability; 72 h).
With `Cn1nnc2c(C(=O)N3CCCC3)ncn2c1=O` the IC50 was 12 µM (D54; cell growth or viability, resazurin; 7 days).
The IC50 of `COc1ccccc1/C=C/CNCC(O)COc1cccc2[nH]ccc12` (stereo not shown) is reported as 23.1 µM (NCI-H1299; cell growth or viability, CCK-8; 72 h).
For `CC(C)(C)Nc1c(-c2ccc(N)cc2)nc2ccccn12`, the IC50 was 91 µM (Vero; cell growth or viability, MTT; 48 h).
`COc1cc(/C=C/C(=O)/C=C(O)/C=C/c2ccnc3ccccc23)ccc1O` gave an IC50 of 22.3 µM (CHO-K1; cell growth or viability, MTT; 72 h).
For `O=C(/C=C(O)/C=C/c1ccc[nH]1)/C=C/c1ccc[nH]1`, the IC50 was 6.9 µM (CHO-K1; cell growth or viability, MTT; 72 h).
For `CC(C)C[C@H](NC(=O)[C@H](Cc1ccccc1)NC(=O)c1cnccn1)B(O)O`, the IC50 was 0.014 µM (MKN-45; cell growth or viability, ATP luminescence).
For `COc1ccccc1/C=C/CNCC(O)COc1ccc2ccccc2c1` (stereo not shown), the IC50 was 16.3 µM (NCI-H1299; cell growth or viability, CCK-8; 72 h).
With `O=C1C=C(/C=C/c2cccnc2)N(CCCO)C(c2cccnc2)C1` (stereo not shown) the IC50 was greater than 75 µM (CHO-K1; cell growth or viability, SRB; 72 h).
`COc1cc(Nc2nccc(-c3cnn4nc(OC)ccc34)n2)cc(C(F)(F)F)c1` gave an IC50 of 0.21 µM (COR-L279; cell growth or viability, ATP luminescence).
For `COc1cc(/C=C/C(=O)/C=C(O)/C=C/c2cccc3cnccc23)ccc1O`, the IC50 was 32.6 µM (CHO-K1; cell growth or viability, SRB; 72 h).
